According to ChEMBL document CHEMBL2424590, “4-[18F]Fluoro-m-hydroxyphenethylguanidine: a radiopharmaceutical for quantifying regional cardiac sympathetic nerve density with positron emission tomography” (J Med Chem, 2013):

Tests used:
Bone [1] = assay: Biodistribution in Sprague-Dawley rat bone at 20 to 120 uCi, iv after 60 mins by gamma counting analysis; type: ADME, organism-based, Bone element; conditions: in vivo, 1 h
How it was run: (§1)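 Sprague-Dawley rats (280–330 g), 2 male and 2 female per time point (5, 30, 60, 120 min), under light isoflurane, received a tail-vein bolus of 20–120 μCi tracer in 0.05–0.10 mL isotonic 60 mM sodium phosphate, pH 5.4. Tissues were weighed and gamma-counted. Decay-corrected dpm/g was normalized to injected dpm per kg body weight (%ID·kg/g).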

[2] = Half life in rhesus macaque monkey plasma at 5 to 6 mCi, iv by RP-HPLC analysis; type: ADME, organism-based, Macaca mulatta
How it was run: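 Six venous samples (1.5–2.0 mL; typically 1, 2, 4, 10, 30, 60 min) drawn during the monkey PET scan into heparin and centrifuged 1 min at 12000 × g. Plasma deproteinised with HClO₄ (final 0.4 N), spun, neutralised with KOH to pH 7.0–7.5 and filtered twice (0.22 μm). Analysed by reverse-phase HPLC (10% EtOH in 60 mM NaH₂PO₄, pH 5.4, 1.0 mL/min) with NaI(Tl) radiodetection. Decay-corrected intact fraction per sample; T1/2 is the time at which 50% of plasma activity is metabolite.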

Adrenal [3] = assay: Biodistribution in Sprague-Dawley rat adrenal at 20 to 120 uCi, iv after 120 mins by gamma counting analysis; type: ADME, organism-based, Adrenal tissue; conditions: in vivo, 2 h; how it was run: as §1
Liver [4] = assay: Biodistribution in Sprague-Dawley rat liver at 20 to 120 uCi, iv after 120 mins by gamma counting analysis; type: ADME, organism-based; conditions: in vivo, 2 h; how it was run: as §1
Heart [5] = assay: Biodistribution in Sprague-Dawley rat heart at 20 to 120 uCi, iv after 5 mins by gamma counting analysis; type: ADME, organism-based; conditions: in vivo; how it was run: as §1
Spleen [6] = assay: Biodistribution in Sprague-Dawley rat spleen at 20 to 120 uCi, iv after 60 mins by gamma counting analysis; type: ADME, organism-based; conditions: in vivo, 1 h
How it was run: (§2)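 Male and female rats (2 per sex per time point, 280–330 g) under light isoflurane given tail-vein bolus of 20–120 μCi tracer in 0.05–0.10 mL isotonic 60 mM sodium phosphate, pH 5.4. Tissues sampled at 5, 30, 60 or 120 min, weighed and gamma-counted. Decay-corrected dpm per gram normalised to injected dpm and body weight, given as %ID·kg/g.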

Bone [7] = assay: Biodistribution in Sprague-Dawley rat bone at 20 to 120 uCi, iv after 120 mins by gamma counting analysis; type: ADME, organism-based, Bone element; conditions: in vivo, 2 h; how it was run: as §1
Pancreas [8] = assay: Biodistribution in Sprague-Dawley rat pancreas at 20 to 120 uCi, iv after 5 mins by gamma counting analysis; type: ADME, organism-based; conditions: in vivo; how it was run: as §1
Testes [9] = assay: Biodistribution in Sprague-Dawley rat testes at 20 to 120 uCi, iv after 30 mins by gamma counting analysis; type: ADME, organism-based, Testis; conditions: in vivo, 0.5 h; how it was run: as §2
Nucleic Acid = assay: Ratio of drug level in heart to blood in rhesus macaque monkey at 5 to 6 mCi, iv after 90 mins by PET analysis; type: ADME, organism-based, Macaca mulatta; conditions: other tissue, 1.5 h
Muscle tissue = assay: Biodistribution in Sprague-Dawley rat muscle at 20 to 120 uCi, iv after 5 mins by gamma counting analysis; type: ADME, organism-based; conditions: in vivo; how it was run: as §1
Rattus norvegicus [10] = assay: Biodistribution in Sprague-Dawley rat stomach at 20 to 120 uCi, iv after 5 mins by gamma counting analysis; type: ADME, organism-based; conditions: in vivo; how it was run: as §2
[11] = Half life in Sprague-Dawley rat heart sympathetic neurons at 2 uCi/mL administered as infusion by gamma counting analysis; type: ADME, tissue-based; conditions: sympathetic neuron
How it was run: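 Isolated working rat hearts perfused with 54 μM corticosterone in all perfusates to block uptake-2. Tracer infused at <10 nM total mass for 10 min to measure neuronal uptake rate (mL/min/g wet), then switched to normal perfusate to follow clearance over 2 h.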

Rattus norvegicus [12] = assay: Biodistribution in Sprague-Dawley rat uterus at 20 to 120 uCi, iv after 120 mins by gamma counting analysis; type: ADME, organism-based; conditions: in vivo, 2 h; how it was run: as §2
Adrenal [13] = assay: Biodistribution in Sprague-Dawley rat adrenal at 20 to 120 uCi, iv after 30 mins by gamma counting analysis; type: ADME, organism-based, Adrenal tissue; conditions: in vivo, 0.5 h; how it was run: as §1
[14] = Drug uptake in rhesus macaque monkey lung at 5 to 6 mCi, iv after 90 mins by PET analysis; type: ADME, organism-based, Macaca mulatta; conditions: in vivo, 1.5 h
Spleen [15] = assay: Biodistribution in Sprague-Dawley rat spleen at 20 to 120 uCi, iv after 30 mins by gamma counting analysis; type: ADME, organism-based; conditions: in vivo, 0.5 h; how it was run: as §1
Heart [16] = assay: Biodistribution in Sprague-Dawley rat heart at 20 to 120 uCi, iv after 120 mins by gamma counting analysis; type: ADME, organism-based; conditions: in vivo, 2 h; how it was run: as §1
Rattus norvegicus [17] = assay: Biodistribution in Sprague-Dawley rat stomach at 20 to 120 uCi, iv after 120 mins by gamma counting analysis; type: ADME, organism-based; conditions: in vivo, 2 h; how it was run: as §2
Kidney [18] = assay: Biodistribution in Sprague-Dawley rat kidney at 20 to 120 uCi, iv after 120 mins by gamma counting analysis; type: ADME, organism-based; conditions: in vivo, 2 h; how it was run: as §1
Testes [19] = assay: Biodistribution in Sprague-Dawley rat testes at 20 to 120 uCi, iv after 60 mins by gamma counting analysis; type: ADME, organism-based, Testis; conditions: in vivo, 1 h; how it was run: as §2
Lung [20] = assay: Biodistribution in Sprague-Dawley rat lung at 20 to 120 uCi, iv after 30 mins by gamma counting analysis; type: ADME, organism-based; conditions: in vivo, 0.5 h; how it was run: as §1
Pancreas [21] = assay: Biodistribution in Sprague-Dawley rat pancreas at 20 to 120 uCi, iv after 30 mins by gamma counting analysis; type: ADME, organism-based; conditions: in vivo, 0.5 h; how it was run: as §1
[22] = Drug uptake in rhesus macaque monkey adrenal glands 5 to 6 mCi, iv after 90 mins by PET analysis in presence of desipramine; type: ADME, organism-based, Macaca mulatta, Adrenal gland; conditions: in vivo, 1.5 h
Kidney [23] = assay: Biodistribution in Sprague-Dawley rat kidney at 20 to 120 uCi, iv after 60 mins by gamma counting analysis; type: ADME, organism-based; conditions: in vivo, 1 h; how it was run: as §1
Adrenal [24] = assay: Biodistribution in Sprague-Dawley rat adrenal at 20 to 120 uCi, iv after 60 mins by gamma counting analysis; type: ADME, organism-based, Adrenal tissue; conditions: in vivo, 1 h; how it was run: as §1
Rattus norvegicus [25] = assay: Biodistribution in Sprague-Dawley rat stomach at 20 to 120 uCi, iv after 60 mins by gamma counting analysis; type: ADME, organism-based; conditions: in vivo, 1 h; how it was run: as §2
Lung [26] = assay: Biodistribution in Sprague-Dawley rat lung at 20 to 120 uCi, iv after 60 mins by gamma counting analysis; type: ADME, organism-based; conditions: in vivo, 1 h; how it was run: as §1
Testes [27] = assay: Biodistribution in Sprague-Dawley rat testes at 20 to 120 uCi, iv after 120 mins by gamma counting analysis; type: ADME, organism-based, Testis; conditions: in vivo, 2 h; how it was run: as §2
Brain [28] = assay: Biodistribution in Sprague-Dawley rat brain at 20 to 120 uCi, iv after 60 mins by gamma counting analysis; type: ADME, organism-based; conditions: in vivo, 1 h; how it was run: as §1
[29] = Drug uptake in rhesus macaque monkey left ventricle at 5 to 6 mCi, iv after 90 mins by PET analysis; type: ADME, organism-based, Macaca mulatta, Heart left ventricle; conditions: in vivo, 1.5 h
Liver [30] = assay: Biodistribution in Sprague-Dawley rat liver at 20 to 120 uCi, iv after 30 mins by gamma counting analysis; type: ADME, organism-based; conditions: in vivo, 0.5 h; how it was run: as §1
Liver [31] = assay: Biodistribution in Sprague-Dawley rat liver at 20 to 120 uCi, iv after 5 mins by gamma counting analysis; type: ADME, organism-based; conditions: in vivo; how it was run: as §1
Brain [32] = assay: Biodistribution in Sprague-Dawley rat brain at 20 to 120 uCi, iv after 5 mins by gamma counting analysis; type: ADME, organism-based; conditions: in vivo; how it was run: as §1
Blood = assay: Biodistribution in Sprague-Dawley rat blood at 20 to 120 uCi, iv after 60 mins by gamma counting analysis; type: ADME, organism-based; conditions: in vivo, 1 h; how it was run: as §1
[33] = Drug excretion in rat urinary bladder at 0.5 mCi by PET analysis; conditions: in vivo
[34] = Drug uptake in rhesus macaque monkey myocardium at 0.1 mCi after 10 to 30 mins by gamma counting analysis; type: ADME, Macaca mulatta; conditions: in vivo

Drug uptake (Bone [1]): 0.027 % ID/g
half-life [2]: 2.5 min
Drug uptake (Adrenal [3]): 0.133 %IDKg/g
Drug uptake (Liver [4]): 0.233 %IDKg/g
Drug uptake (Heart [5]): 0.746 %IDKg/g
Drug uptake (Spleen [6]): 0.253 %IDKg/g
Drug uptake (Bone [7]): 0.016 % ID/g
Drug uptake (Pancreas [8]): 0.137 %IDKg/g
Drug uptake (Testes [9]): 0.01 %IDKg/g
Ratio (Nucleic Acid): 3
Drug uptake (Muscle tissue): 0.019 % ID/g
Drug uptake (Rattus norvegicus [10]): 0.116 %IDKg/g
t1/2 [11]: > 1440 min
Drug uptake (Rattus norvegicus [12]): 0.081 %IDKg/g
Drug uptake (Adrenal [13]): 0.181 %IDKg/g
Drug uptake [14]: Not Active
Drug uptake (Spleen [15]): 0.262 %IDKg/g
Drug uptake (Heart [16]): 0.347 %IDKg/g
Drug uptake (Rattus norvegicus [17]): 0.089 %IDKg/g
Drug uptake (Kidney [18]): 0.078 %IDKg/g
Drug uptake (Testes [19]): 0.008 %IDKg/g
Drug uptake (Lung [20]): 0.136 %IDKg/g
Drug uptake (Pancreas [21]): 0.145 %IDKg/g
Drug uptake [22]: Not Active
Drug uptake (Kidney [23]): 0.186 %IDKg/g
Drug uptake (Adrenal [24]): 0.193 %IDKg/g
Drug uptake (Rattus norvegicus [25]): 0.115 %IDKg/g
Drug uptake (Lung [26]): 0.091 %IDKg/g
Drug uptake (Testes [27]): 0.004 %IDKg/g
Drug uptake (Brain [28]): 0.002 %IDKg/g
Drug uptake [29]: Active
Drug uptake (Liver [30]): 0.406 %IDKg/g
Drug uptake (Liver [31]): 0.477 %IDKg/g
Drug uptake (Brain [32]): 0.004 %IDKg/g
Drug uptake (Blood): 0.016 % ID/g
Drug excretion [33]: 19.9 %ID
SUV [34]: 1.2
SMILES: N=C(N)NCCc1ccc([18F])c(O)c1
